This is a sample that favours compounds with a hit; in the whole collection about 3.1% have one here.
ERAP1 HTS inh = human ERAP1 aminopeptidase inhibitors, primary screen, biochemical, single point, plate reader. Endoplasmic reticulum aminopeptidase 1 (Homo sapiens), Q9NZ08. recombinant ERAP1, Leu-AMC fluorescence, 60 min. inhibition, % at 10.7 µM. 340,000 tested, 0.15% active. AID 652197, 2013;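 active means mean replicate inhibition of at least 30%, or all replicates individually reaching that 30% level; inactive means mean below 30% and not every replicate reaching it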
Ecoli rRNA inh = reduced GFP signal of wild-type E. coli, primary screen, bacterial rRNA inhibitor project, GFP/RFP fluorescence, OD600, single point; 350,000 tested, 1.6% active; AID 720706, 2013; GFP signal change (wild-type ribosome), % (test concentration not listed); E. coli WT GFP vs humanized-ribosome RFP mutants, 24 h; hits give low values; DMSO median 0, no signal -100;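 active means significant combined selectivity score with lowered wild-type GFP, culture density cut under 30%, mutant RFP and density less affected; inactive means any of these conditions unmet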
F508del corr = F508del CFTR correction, initial screen, CFBE line, single point; activity (quench increase), % at 7.58 µM; 350,000 tested, 0.36% active; CFBE cells, YFP halide quenching; stimulated with forskolin plus potentiator P3; % fluorescence drop versus neutral controls;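 active means mean added fluorescence quench of at least 8% versus neutral control, with both replicates also reaching 8%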;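 further: cells transiently co-express mutant CFTR-F508del with the halide-sensitive YFP; corrector assay measuring rescue of mutant channel to the surface after 24 h compound exposure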
SIRT5 inh = SIRT5 desuccinylase inhibitors, primary screen, biochemical, fluorescence imaging, single point, set 5; NAD-dependent protein deacylase sirtuin-5, mitochondrial (Homo sapiens), Q9NXA8; Purified SirT5, succinyl-peptide AMC, trypsin-coupled fluorescence; inhibition, % at 15 µM; 330,000 tested, 1.1% active; in the data active means inhibition above about 15%
Target sequence (Q9NXA8 whole entry, looked up): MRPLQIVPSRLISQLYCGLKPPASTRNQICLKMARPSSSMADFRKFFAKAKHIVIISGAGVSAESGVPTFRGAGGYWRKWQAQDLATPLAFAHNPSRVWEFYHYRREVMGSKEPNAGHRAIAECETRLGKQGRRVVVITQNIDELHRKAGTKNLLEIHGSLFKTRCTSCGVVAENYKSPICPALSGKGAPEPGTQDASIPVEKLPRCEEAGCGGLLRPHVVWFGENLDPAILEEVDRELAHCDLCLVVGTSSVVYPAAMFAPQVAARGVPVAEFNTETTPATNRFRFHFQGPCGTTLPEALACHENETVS
S100A4 MyoIIA = inhibitors of S100A4-myosin IIA peptide binding, primary screen, biochemical, fluorescence polarization, TAMRA-MyoIIA peptide; Protein S100-A4 (Homo sapiens), P26447; inhibition, % at 10.7 µM; 360,000 tested, 0.14% active; AID 652163, 2013;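 active means mean inhibition of at least 70% across replicates, with every replicate also reaching that level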
Target sequence (P26447 whole entry, looked up): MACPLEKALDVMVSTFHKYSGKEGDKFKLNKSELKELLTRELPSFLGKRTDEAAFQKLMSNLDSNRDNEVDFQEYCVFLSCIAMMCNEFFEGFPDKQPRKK
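Material: S100A4 monomer (human). Medium: Calcium-containing HEPES buffer, pH 7.2. Probe or stimulus: labelled myosin peptide probe, 5 nM. Compound dosing: one concentration per compound. Timing: polarization read 5 min after assay mix addition, stable 5–60 min. Benchmarks: DMSO as neutral control, TFP as positive control.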
A number is an active result; - = inactive; . = no result given.

SMILES | ERAP1 HTS inh | Ecoli rRNA inh | F508del corr | SIRT5 inh | S100A4 MyoIIA
O=C(c1ccc2c(c1)N(Cc1ccccc1)C(=O)c1ccccc1S2)N1CCCC1 | - | - | - | - | -
O=C(C1CC1)N1CC[C@@H]2[C@@H](CO)Nc3ccc(-c4cccc(F)c4)cc3[C@@H]21 | . | - | - | - | .
Cc1ccccc1C(=O)Nc1ccc2c(c1)CCCN2C(=O)c1cccs1 | - | - | - | - | -
O=C(Cn1nc(C(=O)O)c2ccccc2c1=O)Nc1cccc(S(=O)(=O)N2CCCCC2)c1 | - | - | - | - | -
C[C@H]1CN([C@@H](C)CO)C(=O)c2cc(C#CC3CCCCC3)cnc2O[C@H]1CN(C)S(=O)(=O)c1cccc(F)c1 | - | - | - | - | -
O=C(COC(=O)CCC(=O)c1cccs1)NCc1ccccc1 | - | - | - | - | -
CCC(=O)Nc1ccc2c(c1)C(=O)N(C)C[C@H](OC)[C@@H](C)CN(C(=O)Cc1ccccn1)[C@@H](C)CO2 | - | - | - | - | -
Cc1ncc(CN2CCCC(C(=O)Nc3ccc(-c4cccc(F)c4)cc3)C2)cn1 (stereo not given) | - | - | - | - | -
COc1ccc(S(=O)(=O)N(C)C[C@H]2OCCCC[C@@H](C)Oc3ccc(NS(=O)(=O)c4ccc(F)cc4)cc3C(=O)N([C@@H](C)CO)C[C@@H]2C)cc1 | - | - | - | 23 | -
CO[C@@H](CN(C)CC1CCOCC1)[C@H](C)CN(C(=O)Nc1ccc(F)cc1)[C@H](C)CO | - | - | - | 16 | -
CN(CC(=O)NCCc1ccc(S(N)(=O)=O)cc1)CC(=O)Nc1ccc(Cl)c(C(F)(F)F)c1 | - | - | 12.8 | - | -
COc1ccc(NC(=O)N(C)C[C@@H]2Oc3ccc(NS(=O)(=O)c4cn(C)cn4)cc3C(=O)N([C@@H](C)CO)C[C@@H]2C)cc1 | - | - | - | - | -
COc1cccc2sc(N(CCCN(C)C)C(=O)c3ccc(S(=O)(=O)N4CCc5ccccc5C4)cc3)nc12 | - | - | - | - | -
COc1ccc(NC(=O)Nc2ccc3c(c2)C(=O)N([C@@H](C)CO)C[C@@H](C)[C@@H](CN(C)S(=O)(=O)c2ccc(F)cc2)OCCCC[C@@H](C)O3)cc1 | - | - | - | - | -
CCOc1ccc(C(=O)Nc2cccc(C(=O)O)c2)cc1Cl | - | - | - | - | -
COc1ccc([C@H]2CC(=O)C[C@@H](CCn3cc(-c4ccncc4)nn3)O2)cc1 | . | - | - | - | -
COc1cccc(/C=C/C(=O)OCC(=O)c2ccc3c(c2)NC(=O)CO3)c1OC | - | -20 | - | - | -
Cc1ccccc1CSCc1nc2ccccc2[nH]1 | - | -22 | . | - | -
C[C@@H]1CN([C@@H](C)CO)C(=O)Cc2cc(NC(=O)CCC(F)(F)F)ccc2O[C@H]1CN(C)S(=O)(=O)c1ccc(Cl)cc1 | - | - | - | - | -
CC(=NNc1nc2ccccc2o1)c1ncccn1 | - | - | - | . | -
COc1ccc(S(=O)(=O)N2CCCCN3[C@H](CO)[C@H](c4ccc(C#CCC(C)C)cc4)[C@@H]3C2)cc1 | - | - | - | 16 | -
CC(C)CC#Cc1ccc2c(c1)O[C@@H](CN(C)C(=O)c1cccc(F)c1)[C@H](C)CN([C@@H](C)CO)S2(=O)=O | - | - | - | 22 | -
CC(=O)c1cccc(NC(=O)CCCNC(=O)c2ccc(Cl)cc2)c1 | - | - | - | - | -
COc1ccc(S(=O)(=O)Nc2ccc3c(c2)C(=O)N([C@H](C)CO)C[C@@H](C)[C@H](CN(C)S(=O)(=O)c2ccc(F)cc2)OCCCC[C@H](C)O3)cc1 | - | - | - | - | -
O=C(N/N=C/c1ccccc1C(F)(F)F)c1ccc2nc[nH]c2c1 | - | -25 | - | - | -
SMILES | ERAP1 HTS inh | Ecoli rRNA inh | F508del corr | SIRT5 inh | S100A4 MyoIIA
CCn1c(SCC(=O)N/N=C/c2ccc(O)c(OC)c2)nc2ccccc21 | - | - | 8.3 | - | -
COc1ccccc1CCC(=O)Nc1ccc2c(c1)c(=O)n(C)n2Cc1ccc(F)cc1 | - | - | - | . | -
Cc1c(Cl)cccc1NC(=S)N(Cc1cccs1)C1CCCC1 | - | -22 | - | - | -
CCCC#Cc1ccc([C@H]2[C@@H](CO)N3C(=O)CN(C(=O)c4ccccn4)C[C@@H]23)cc1 | - | - | - | - | -
O=C(CSc1nc(C2CCCCC2)nc2ccccc12)N1CCCC1 | - | -18 | - | - | -
CC1CCN(Cc2cc(=O)oc3cc(O)c(Cl)cc23)CC1 | 59.6 | - | - | - | -
Cc1ccc(S(=O)(=O)Nc2ccc3c(c2)CC(=O)N([C@H](C)CO)C[C@@H](C)[C@@H](CN(C)Cc2ccccc2)O3)cc1 | - | - | - | - | -
CO[C@H]1CN(C)C(=O)c2cc(NC(=O)c3ccccc3F)ccc2OC[C@H](C)NC[C@H]1C | - | - | - | - | -
Clc1ccc(-c2nc(NCCCN3CCOCC3)c3ccccc3n2)cc1 | - | -17 | - | - | -
COc1ccc(NC(=O)c2ccc3[nH]c(C)c(C)c3c2)cc1 | - | -24.8 | - | - | -
CCCCN(C)CCNC(=O)c1ccc(Cn2c(=S)[nH]c3ccc(Br)cc3c2=O)cc1 | - | -52.8 | - | 49.3 | -
CO[C@H]1CC[C@H]2CCOc3ccc(C#N)cc3C(=O)N(C)C[C@@H](C)C(=O)N(C)C[C@@H]1O2 | - | - | . | - | -
CCCNC(=O)N1[C@@H]2Cn3c(cccc3=O)[C@H]1[C@@H](C(=O)N1CCC(Cc3ccccc3)CC1)[C@@H]2CO | - | - | . | 20.9 | -
CN(CC(=O)NC(=O)NCc1ccccc1)Cc1cccc(Cl)c1Cl | - | -38 | - | - | -
COc1ccc(CC(=O)N2CCc3ccccc3C2)cc1 | - | - | - | - | -
CC1=[N+](C)c2ccc3ccccc3c2C1(C)C | - | - | - | - | 144.9
O=C(N/N=C/c1ccc[nH]1)c1cc(-c2cccs2)nc2ccccc12 | - | -24 | - | - | -
C=CCOc1ccc(/C=C2\SC(=S)N(C(C(=O)O)c3ccccc3)C2=O)cc1 (stereo not given) | 34 | -42 | - | - | -
CCOC(=O)c1c(CSc2ccsc2)n(C)c2cc(Br)c(O)c(CN(C)C)c12 | . | - | - | 20 | -
C[C@H]1CN([C@@H](C)CO)C(=O)c2cccc(NC(=O)C3CC3)c2O[C@H]1CN(C)S(C)(=O)=O | - | - | - | - | -
Cc1ccccc1C1=C/C(=C(\SS/C(C(=O)c2ccc(OCC(=O)O)c(Cl)c2Cl)=C2\C=C(c3ccccc3C)SS2)C(=O)c2ccc(OCC(=O)O)c(Cl)c2Cl)SS1 | - | . | - | 68.6 | -
COc1cc2c(cc1OC)C(c1c(Cl)cccc1Cl)NC(=O)C2 (stereo not given) | - | - | - | 26 | -
